Assay results from ChEMBL document CHEMBL1134663, “Investigation of 5-nitrofuran derivatives: synthesis, antibacterial activity, and quantitative structure-activity relationships” (J Med Chem, 2001).

What was measured:
Staphylococcus aureus = assay: Activity against gram-positive Staphylococcus aureus strain ATCC 25923 bacteria; assay type: functional, organism-based; conditions: read-out: Log 1/IC50 (converted)
Outline: (§1)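 Sequential broth macrodilution. S. aureus was grown in TSB at 37 °C and C. crescentus in PYE (peptone, yeast extract, 0.8 mM MgSO4, 0.5 mM CaCl2) at 30 °C. Inoculum was an 8 h exponential culture diluted to about 2 × 10^5 bacteria/mL and added 1:1 to 2-fold serial dilutions. Incubation was 12 h (S. aureus) or 20 h (C. crescentus). Growth was read at A600, and the 50% growth inhibition concentration is reported as log(1/IC50), µmol/mL.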

Caulobacter vibrioides = assay: Compound was tested against gram-negative Caulobacter crescentus, strain NA 1000 bacteria; assay type: functional, organism-based; conditions: read-out: Log 1/IC50 (converted); outline: as §1

Row | Structure (SMILES) | IC50 (Staphylococcus aureus) [mM] | IC50 (Caulobacter vibrioides) [mM]
1 | N#Cc1ccc2c(c1)C(=O)/C(=C/c1ccc([N+](=O)[O-])o1)O2 | 3.16 | 4.57
2 | CC(=O)Oc1ccc(Cl)cc1C(=O)/C=C/c1ccc([N+](=O)[O-])o1 | 10 | 50.1
3 | CCc1ccc(OC(C)=O)c(C(=O)/C=C/c2ccc([N+](=O)[O-])o2)c1 | 3.98 | 
4 | COc1ccc2c(c1)C(=O)/C(=C/c1ccc([N+](=O)[O-])o1)O2 | 0.151 | 1.05
5 | O=C(/C=C/c1ccc([N+](=O)[O-])o1)c1cc(Cl)ccc1O | 11.7 | 
6 | CCc1ccc(O)c(C(=O)/C=C/c2ccc([N+](=O)[O-])o2)c1 | 15.8 | 
7 | Cc1ccc2c(c1)C(=O)/C(=C/c1ccc([N+](=O)[O-])o1)O2 | 0.115 | 1.26
8 | CC(=O)Oc1ccccc1C(=O)/C=C/c1ccc([N+](=O)[O-])o1 | 6.92 | 42.7
9 | CCCc1ccc2c(c1)C(=O)/C(=C/c1ccc([N+](=O)[O-])o1)O2 | 0.447 | 3.09
10 | CCc1ccc2c(c1)C(=O)/C(=C/c1ccc([N+](=O)[O-])o1)O2 | 0.447 | 2.75
11 | O=C(/C=C/c1ccc([N+](=O)[O-])o1)c1ccccc1O | 7.24 | 64.6
12 | CC(=O)Oc1ccc(C)cc1C(=O)/C=C/c1ccc([N+](=O)[O-])o1 | 4.79 | 
13 | O=C1/C(=C/c2ccc([N+](=O)[O-])o2)Oc2ccccc21 | 0.302 | 1.29
14 | Cc1ccc(O)c(C(=O)/C=C/c2ccc([N+](=O)[O-])o2)c1 | 6.61 | 
15 | O=C(/C=C/c1ccc([N+](=O)[O-])o1)c1cc([N+](=O)[O-])ccc1O | 17 | 14.8
16 | O=C1/C(=C/c2ccc([N+](=O)[O-])o2)Oc2ccc(Br)cc21 | 0.661 | 3.16
17 | CC(=O)Oc1ccc([N+](=O)[O-])cc1C(=O)/C=C/c1ccc([N+](=O)[O-])o1 | 16.2 | 14.8
18 | O=C1/C(=C/c2ccc([N+](=O)[O-])o2)Oc2ccc(Cl)cc21 | 0.575 | 5.25
19 | O=C1/C(=C/c2ccc([N+](=O)[O-])o2)Oc2ccc([N+](=O)[O-])cc21 | 3.98 | 11.7
